From ChEMBL document CHEMBL1921780, “Novel 3-nitro-1H-1,2,4-triazole-based aliphatic and aromatic amines as anti-chagasic agents” (J Med Chem, 2011)

Assays:
[1] = test system: Trypanosoma brucei brucei; experiment: Antitrypanosomal activity against blood-stream Trypanosoma brucei brucei expressing type 1 nitroreductase after 3 days by alamar blue assay in absence of tetracycline; type: functional, organism-based; conditions: 72 h
Summary of the method: (§1)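 Bloodstream-form parasites seeded at 1 × 10^3 per ml in growth medium with a range of nitrotriazole or nifurtimox concentrations, no tetracycline. Incubated 3 days at 37 °C, then Alamar blue added for a further 16 h. IC50 taken from culture cell density.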

[2] = test system: Trypanosoma brucei brucei; experiment: Ratio of IC50 for blood-stream Trypanosoma brucei brucei expressing type 1 nitroreductase in the absence of tetracycline to IC50 for tetracycline-induced blood-stream Trypanosoma brucei brucei overexpressing type 1 nitroreductase; type: functional
Summary of the method: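 Each culture seeded at 1 × 10^3 per ml, given compound for 3 days at 37 °C, then Alamar blue added for 16 h. IC50 taken from cell density, and the ratio is uninduced over induced.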

[3] = test system: Trypanosoma brucei brucei; experiment: Antitrypanosomal activity against tetracycline-induced blood-stream Trypanosoma brucei brucei overexpressing type 1 nitroreductase after 3 days by alamar blue assay; type: functional, organism-based; conditions: 72 h
Summary of the method: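 Bloodstream-form parasites carrying inducible TbNTR, with expression induced by tetracycline (1 μg/mL). Seeded at 1 × 10^3 per ml with a range of nitrotriazole or nifurtimox concentrations. Incubated 3 days at 37 °C, then Alamar blue added for 16 h. IC50 taken from cell density.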

[4] = Selectivity index, ratio of IC50 for rat L6 cells to IC50 for Trypanosoma cruzi Tulahuen C4; type: toxicity, cell-based; conditions: L6 cells versus Trypanosoma cruzi Tulahuen C4, read-out: Ratio IC50
Summary of the method: (§2)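 Selectivity index is the L6 myoblast IC50 divided by the IC50 for each parasite. L. donovani was tested as axenic amastigotes. Both IC50s came from 96-well dose-response screens fitted by linear regression of sigmoidal curves.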

[5] = test system: L6; experiment: Cytotoxicity against rat L6 cells after 72 hrs by alamar blue assay; type: cell-based; conditions: L6, 72 h
Summary of the method: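 Run in 96-well plates with a compound dose series. T. cruzi was tested as amastigotes inside infected L6 rat skeletal myoblasts. Uninfected L6 cells were used for cytotoxicity. IC50 was obtained by linear regression from sigmoidal dose–inhibition curves.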

[6] = Selectivity index, ratio of IC50 for rat L6 cells to IC50 for Trypanosoma brucei rhodesiense STIB 900; type: toxicity, cell-based; conditions: L6 cells versus Trypanosoma brucei rhodesiense STIB 900, read-out: Ratio IC50; summary of the method: as §2
[7] = Selectivity index, ratio of IC50 for rat L6 cells to IC50 for Leishmania donovani MHOM-ET-67/L82; type: toxicity, cell-based; conditions: L6 cells versus Leishmania donovani MHOM-ET-67/L82, read-out: Ratio IC50; summary of the method: as §2
[8] = test system: Salmonella typhimurium; experiment: Induction of mutagenesis in Salmonella Typhimurium by Ames test; type: toxicity, organism-based; conditions: salmonella enterica subsp. enterica serovar typhimurium
[9] = test system: Trypanosoma brucei rhodesiense; experiment: Antitrypanosomal activity against blood stream form of Trypanosoma brucei rhodesiense STIB 900 […] after 72 hrs by alamar blue assay; type: functional, organism-based; conditions: STIB 900, 72 h
[10] = test system: Trypanosoma cruzi; experiment: Antitrypanosomal activity against amastigotes of Trypanosoma cruzi Tulahuen C4 infected in rat L6 cells after 72 hrs by alamar blue assay; conditions: Tulahuen C4, L6, 72 h
[11] = test system: Leishmania donovani; experiment: Antileishmanial activity against Leishmania donovani MHOM-ET-67/L82 axenic amastigotes after 72 hrs by alamar blue assay; conditions: MHOM-ET-67/L82, 72 h
[12] = Dissociation constant, pKa of the compound; type: physicochemical
[13] = test system: Trypanosoma brucei brucei; experiment: Antitrypanosomal activity against blood-stream Trypanosoma brucei brucei after 3 days by alamar blue assay; type: functional, organism-based; conditions: 72 h; summary of the method: as §1
[14] = test system: Trypanosoma cruzi; experiment: Ratio of benznidazole IC50 to compound IC50 for Trypanosoma cruzi Tulahuen C4 infected in rat L6 cells after 72 hrs by alamar blue assay; type: functional
[15] = test system: Trypanosoma cruzi; experiment: Antitrypanosomal activity against amastigote form of Trypanosoma cruzi Tulahuen C4 infected in rat L6 cells after 72 hrs by alamar blue assay; conditions: Tulahuen C4, L6, 72 h

IC50 [15] [nM] | SMILES | IC50 [1] [nM] | Ratio IC50 [2] | IC50 [3] [nM] | selectivity ratio [4] | IC50 [5] [nM] | selectivity ratio [6] | selectivity ratio [7] | Activity [8] | IC50 [9] [nM] | IC50 [10] [nM] | IC50 [11] [nM] | pKa [12] | IC50 [13] [nM] | Ratio IC50 [14]
 | CC1CS(=O)(=O)CCN1/N=C/c1ccc([N+](=O)[O-])o1 (stereo not given) [NIFURTIMOX] | 1710 | 13 | 130 |  |  |  |  |  |  |  |  |  |  | 
 | Cl.O=[N+]([O-])c1ncn(CCCNc2nc(-c3ccccc3)nc3ccccc23)n1 | 4480 | 64 | 70 | 66 | 97000 | 68 | 10 | Non-toxic | 1420 | 1480 | 9480 | 5.06 | 2630 | 0.9
 | Cl.O=[N+]([O-])c1ncn(CCCNc2ccnc3cc(Cl)ccc23)n1 |  |  |  | 236 | 143000 | 463 | 3 | Non-toxic | 309 | 607 | 45800 | 7.31 |  | 2.2
 | Cl.O=[N+]([O-])c1nccn1CCCNc1nc(-c2ccccc2)nc2ccccc12 | 7580 | 8 | 950 | 45 | 87800 | 22 | 9 |  | 3920 | 1970 | 10100 | 5.06 | 7470 | 0.7
 | Cl.Cl.O=[N+]([O-])c1ncn(CCCCN2CCN(Cc3ccc(C(F)(F)F)cc3)CC2)n1 |  |  |  | 287 | 118000 | 99 | 3 |  | 1200 | 412 | 44400 | 8.52 | > 10000 | 3.3
 | Cl.O=[N+]([O-])c1ncn(CCCNCc2cc(C(F)(F)F)cc(C(F)(F)F)c2)n1 | 11100 | 14 | 760 | 816 | 138000 | 18 | 12 | Non-toxic | 7840 | 169 | 11100 | 9.44 | 7830 | 8
 | Cl.O=[N+]([O-])c1ncn(CCCN(Cc2ccc(C(F)(F)F)cc2)Cc2ccc(C(F)(F)F)cc2)n1 | 200 | 2 | 100 | 634 | 91900 | 339 | 264 |  | 271 | 145 | 348 | 8.79 | 210 | 9.3
 | Cl.O=[N+]([O-])c1ncn(CCCCNc2ccnc3cc(Cl)ccc23)n1 | 440 | 4 | 100 | 976 | 137000 | 708 | 2 |  | 193 | 140 | 64500 | 7.31 | 170 | 9.6
 | Cl.Cl.O=[N+]([O-])c1ncn(CCCN2CCN(c3ccc(C(F)(F)F)cc3)CC2)n1 | 2630 | 13 | 210 | 1320 | 52800 | 10 | 2 |  | 5330 | 40 | 25900 | 7.85 | 2300 | 33.8
 | Cl.O=[N+]([O-])c1ncn(CCCNc2ccnc3cccnc23)n1 |  |  |  | 129 | 133000 | 60 | 1 |  | 2220 | 1030 | 182000 | 6.81 | > 10000 | 1.3
1350 | O=C(Cn1ccnc1[N+](=O)[O-])NCc1ccccc1 [BENZNIDAZOLE] |  |  |  |  |  |  |  |  |  |  |  |  |  | 1
 | Cl.Cl.O=[N+]([O-])c1ncn(CCCN2CCN(Cc3ccc(C(F)(F)F)cc3)CC2)n1 |  |  |  | > 562 | > 191000 | > 140 | > 3 |  | 1380 | 340 | 58200 | 8.33 | > 10000 | 4
